Experiment [1] deals with Pseudomonas aeruginosa. The experiment in a line: Inhibition of biofilm formation in Pseudomonas aeruginosa PAO1 at 1/4 times MIC incubated for 24 hrs crystal violet staining based SEM assay. It counts as functional.
Experiment [2] is described as follows: Inhibition of quorum sensing system in Pseudomonas aeruginosa PAO1. In short, it runs like this:
(§1)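 Plate screen. CV026 grown overnight in LB with 50 μg ml−1 kanamycin; 15 μl seeded into 15 ml LB agar (1.0% agarose) containing 20 μM C4-HSL. PAO1 plates run in parallel. Test colonies inoculated by toothpick, incubated overnight at 37 °C. Ring of colourless viable cells around the colony scored as inhibition.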

In experiment [3] the test system is Pseudomonas aeruginosa. The experiment in a line: Inhibition of pyocyanin production in Pseudomonas aeruginosa PAO1 at 1/2 time MIC incubated for 18 hrs. It is filed as functional. In short, it runs like this:
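Overnight PAO1 in LB diluted to OD600 = 0.05, subcultured 5–7 h to mid-log, rediluted to OD600 = 0.05. 5 mL with compound grown 18 h at 37 °C, 200 rpm. Supernatant extracted with 3 mL chloroform, back-extracted into 0.2 M HCl, absorbance at 520 nm.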

Experiment [4] is described as follows: Inhibition of quorum sensing system in Chromobacterium violaceum CV026. In short, it runs like this:
as §1

In experiment [5] the test system is Pseudomonas aeruginosa. The experiment in a line: Antibacterial activity against Pseudomonas aeruginosa PAO1 by serial dilution method. It is filed as functional. Put shortly: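 PAO1 in LB, 37 °C. MIC by CLSI 2-fold serial dilution in Mueller–Hinton broth, inoculum 1–5 × 10^5 CFU mL−1, DMSO stocks. Growth curves: overnight culture diluted to OD600 = 0.05, subcultured to mid-log, rediluted to OD600 = 0.05, 3 mL with compound; OD620 read at 1, 3, 5, 7, 9, 11 and 24 h at 37 °C; DMSO negative control.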

In experiment [6] the test system is Pseudomonas aeruginosa. The experiment in a line: Inhibition of biofilm formation in Pseudomonas aeruginosa PAO1 at 1/2 times MIC incubated for 24 hrs crystal violet staining based SEM assay. It is filed as functional.
In experiment [7] the test system is Pseudomonas aeruginosa. Put plainly: Inhibition of rhamnolipid production in Pseudomonas aeruginosa PAO1 at 1/2 to 1/4 times MIC by orcinol method. It counts as functional, organism-based. Put shortly: (§2)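 Overnight PAO1 diluted 1:100 into LB with compound, 37 °C, 180 rpm; DMSO control. Supernatant (100 μL) mixed with 900 μL 0.19% orcinol in 53% H2SO4, heated 30 min at 80 °C, cooled, read at 421 nm.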

Experiment [8] concerns Pseudomonas aeruginosa. The experiment in a line: Inhibition of biofilm formation in Pseudomonas aeruginosa PAO1 incubated for 24 hrs crystal violet staining based SEM assay. It counts as functional, organism-based.
Experiment [9] relates to Pseudomonas aeruginosa. Put plainly: Anti-virulence effect in Pseudomonas aeruginosa PAO1 assessed as inhibition of EPS production at 25 ug/ml. It counts as functional. On the set-up: scale not given: the % may be the effect or the level left. Conditions: dose 25 µg/ml. Put shortly:
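PAO1 grown with compound (6.25–25 μg mL−1) in 24-well plates for 24 h at 37 °C and 180 rpm; DMSO and RSV (25 μg mL−1) as controls. Biofilms washed with water, then treated with 0.9% NaCl, 5% phenol and 0.2% hydrazine sulfate. Held 1 h in the dark, read at OD490. Three independent experiments.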

Experiment [10] has as its system Pseudomonas aeruginosa. Put plainly: Inhibition of biofilm formation in Pseudomonas aeruginosa PAO1 at 25 ug/ml incubated for 24 hrs crystal violet staining based assay. It counts as functional. In short, it runs like this: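 PAO1 grown statically for 24 h in LB ± compound in 24-well plates. Planktonic cells removed; attached cells stained with 0.05% crystal violet, rinsed, dissolved in 95% ethanol, read at OD570. DMSO negative, resveratrol positive control; SD from three independent experiments.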

Experiment [11] has as its system Pseudomonas aeruginosa. The experiment in a line: Anti-virulence effect in Pseudomonas aeruginosa PAO1 assessed as inhibition of pyocyanin production at 25 ug/ml. It is filed as functional. Further details: scale not given: the % may be the effect or the level left. The following applies: dose 25 µg/ml. Put shortly: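 Overnight PAO1 culture in LB at 37 °C, diluted to OD600 0.05 and subcultured 5–7 h to mid-log phase, then re-diluted to OD600 0.05. Grown 18 h at 37 °C and 200 rpm with compound (6.25, 12.5, 25 μg mL−1) or DMSO. Supernatant extracted into chloroform, back-extracted into 0.2 M HCl, read at 520 nm.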

The subject of experiment [12] is Pseudomonas aeruginosa. The experiment in a line: Anti-virulence effect in Pseudomonas aeruginosa PAO1 assessed as inhibition of rhamnolipid production at 25 ug/ml. It is filed as functional. Further details: scale not given: the % may be the effect or the level left. The following applies: dose 25 µg/ml. Put shortly:
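PAO1 culture supernatant from growth with compound (6.25–25 μg mL−1) at 37 °C and 180 rpm, or with DMSO or RSV (25 μg mL−1) as controls. Orcinol assay: 100 μL sample plus 0.19% orcinol in 53% H2SO4, heated 30 min at 80 °C, cooled, read at 421 nm. At least three experiments in triplicate.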

Experiment [13] concerns Pseudomonas aeruginosa. Put plainly: Anti-virulence effect in Pseudomonas aeruginosa PAO1 assessed as decrease in protease level at 25 ug/ml. It counts as functional. On the set-up: scale not given: the % may be the effect or the level left. Conditions: dose 25 µg/ml. In short, it runs like this: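 Overnight PAO1 culture diluted 1:100 into LB with compound (6.25–25 μg mL−1), grown at 37 °C and 180 rpm; DMSO and RSV (25 μg mL−1) as controls. Culture supernatant mixed with 2% azocasein in 1 M Tris–HCl pH 8.0 for 15 min at 37 °C. Reaction stopped with 10% TCA, centrifuged, NaOH added, read at OD440.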

Experiment [14] relates to Pseudomonas aeruginosa. Put plainly: Induction of biofilm eradication in Pseudomonas aeruginosa PAO1 at 25 ug/ml by crystal violet staining based assay. It is filed as functional. Conditions: dose 25 µg/ml. Put shortly:
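PAO1 biofilms grown overnight at 37 °C in LB in 24-well plates, washed with PBS, then fresh LB with compound added and grown overnight again. Washed, methanol-fixed, crystal violet stained, ethanol solubilised, read at OD570. DMSO negative, resveratrol positive control.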

Experiment [15] concerns Pseudomonas aeruginosa. Put plainly: Inhibition of rhamnolipid production in Pseudomonas aeruginosa PAO1 at 1/4 times MIC by orcinol method. It is filed as functional. In short, it runs like this: as §2
Experiment [16] concerns Pseudomonas aeruginosa. Put plainly: Inhibition of rhamnolipid production in Pseudomonas aeruginosa PAO1 at 1/2 times MIC by orcinol method. It is filed as functional. In short, it runs like this:
as §2

Values after ≈ are worked out from the molar mass of the structure shown. Active and inactive are the calls of the source. The rule behind the calls is not given here.

As to `N#Cc1ccccc1Cc1c[nH]c2ccccc12`, the “inhibition (INH)” value in the experiment with Pseudomonas aeruginosa [1] came out at 15%; in the experiment with Pseudomonas aeruginosa [6], 38%. Further, the inhibition entry was “Active; Strong Inhibition Observed” in [2], “Active; Showed Higher Activity Than Positive Control Rsv” with Pseudomonas aeruginosa [3], “Active; Showed Higher Activity” in experiment [4] and “Dose-dependent-effect” with Pseudomonas aeruginosa [8]. The compound further yielded an MIC against Pseudomonas aeruginosa [5] of 96 µg/mL (≈ 413 µM). Moreover, the inhibition entry with Pseudomonas aeruginosa [7] is “Active”.

For `Oc1ccc(/C=C/c2cc(O)cc(O)c2)cc1` [RESVERATROL], the Activity in the experiment with Pseudomonas aeruginosa [9] was 22%; in the experiment with Pseudomonas aeruginosa [11], 26%; in the experiment with Pseudomonas aeruginosa [12] it was 12%; in the experiment on Pseudomonas aeruginosa [13], 26%; in the experiment on Pseudomonas aeruginosa [14] it was 47%. Further, testing at 25 µg/mL in the experiment on Pseudomonas aeruginosa [10] gave an inhibition of 55%. For the same compound, the “inhibition (INH)” value in the experiment with Pseudomonas aeruginosa [3] is 38%. Also, in the experiment on Pseudomonas aeruginosa [8], the inhibition entry was “Dose-dependent-effect”.

For the compound `COc1ccc2[nH]cc(Cc3ccccc3C#N)c2c1`, the inhibition entry in [2] is “Active; Strong Inhibition Observed”; with Pseudomonas aeruginosa [3], “Active; Showed Higher Activity Than Positive Control Rsv”; in experiment [4] it was “Active; Showed Higher Activity”; in the experiment with Pseudomonas aeruginosa [8], “Dose-dependent-effect”. In addition, the “inhibition (INH)” value stood at 30% in the experiment on Pseudomonas aeruginosa [15], 7% with Pseudomonas aeruginosa [6] and 44% in the experiment with Pseudomonas aeruginosa [16]. Moreover, in the experiment on Pseudomonas aeruginosa [5], the MIC amounted to 6 µg/mL (≈ 22.9 µM). Also, in the experiment on Pseudomonas aeruginosa [7], the inhibition entry is “Active”.

Broadly, the inhibition is how much of the control response was suppressed. For orientation: MIC means the lowest concentration that inhibits growth of the organism.

The values are drawn from ChEMBL document CHEMBL6083194, “Discovery and evaluation of 3-(2-isocyanobenzyl)-1H-indole derivatives as potential quorum sensing inhibitors for the control of Pseudomonas aeruginosa infections in vitro” (RSC Med Chem, 2024).
